Consider 98 compounds from ChEMBL document CHEMBL4513216, “Probing the Open Global Health Chemical Diversity Library for Multistage-Active Starting Points for Next-Generation Antimalarials” (ACS Infect Dis, 2020).

Molecules are shown by their SMILES.

The series is described as follows: Toxicity liver stage against HepG2, at 10uM. It is filed as cell-based. The arrangement: test concentration 10 uM, cell line HepG2-A16-CD81EGFP. The conditions noted are these: human, HepG2-A16-CD81EGFP cells; read-out: INHIBITION
The gist of the method:
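Uninfected HepG2-A16-CD81EGFP cells, 3 × 10^3 per well, 1536-well, plated on prespotted compound at 10 μM final, parasite-free screening media added to match infected plates; puromycin 10 μM positive, DMSO 0.5% negative; run in parallel with 48 h PbLuc assay at 37 °C, 5% CO2; viability by CellTiter-Glo luminescence, normalized to controls.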
As for `O=C(CN1CCc2cncnc2C1)NCCOc1cccc(Cl)c1`, the cytotoxicity at 10 µM is -6.88%. The value for `CC(=O)c1ccc(N2CCC3(CC2)CC(=O)N(C)C3)nc1` was -1.66%. As for `N#Cc1cccc(C(=O)N2CCn3c(Cn4cncn4)cnc3C2)c1`, the cytotoxicity at 10 µM was 7.42%.

Consider `CCN(CC)S(=O)(=O)c1ccc(C(=O)NC(C)(C#N)C2CC2)cc1` (stereo not drawn), for which the cytotoxicity at 10 µM was -5.77%. The value for `CSc1ccccc1NC(=O)N1C[C@@H](N(C)C)[C@H](c2ccc(C)cc2)C1` was -12%; that for `CN1CCC(c2n[nH]c(=O)n2CC2CCCCC2)CC1` was -45.2%.

In the case of `NC(=O)C1CCN(C(=O)c2cc(S(=O)(=O)N3CCCC3)cs2)CC1`, the cytotoxicity at 10 µM is -43.9%. The value for `Cc1cc(NCCc2cnccn2)nc(-c2ccccc2O)n1` was 10.9%. The value for `Cc1ccc(CNC(C)c2cc(F)ccc2N2CCN(C)CC2)o1` (stereo not drawn) was 0.513%; that for `Cc1ccccc1C1(C(=O)N2CCCC(n3cncn3)C2)CC1` (stereo not drawn) was -4.37%. As to `Cc1nc(CNCc2ccc(N3CCN(C)CC3)nc2)cs1`, the cytotoxicity at 10 µM is -5.33%. With `CC(NC(N)=O)C(=O)NCc1ccnc(Oc2ccc(F)cc2)c1` (stereo not drawn), the cytotoxicity at 10 µM was 8.26%. The value for `COc1cccc(N2CC3(CCN(c4ccncn4)C3)CC2=O)c1` (stereo not drawn) was 8.61%. The value for `CC(=O)NCCc1cc(N2CCN(C(C)=O)CC2)nc(C2CC2)n1` was 2.24%; that for `COc1ncccc1C(=O)N1CCC2(CC1)CC(OC)CO2` (stereo not drawn) was -97%; that for `CCOCC(O)CN1CCN(C(=O)CC(C)(C)C)CC1` (stereo not drawn) was -5.95%. The value for `CCCC1CCN(C(=O)c2coc(COc3ccc(OC)cc3)n2)C1` (stereo not drawn) was -0.551%. For the compound `CNC(=O)c1nc(CN2CCOC(Cc3ccc(F)cc3)C2)no1` (stereo not drawn), the cytotoxicity at 10 µM is -2.28%. The value for `Clc1ccccc1CCN1CCN(c2ccc3nncn3n2)CC1` was 1.78%; that for `CCOCCCNC(=O)CN(c1cccc(F)c1)S(C)(=O)=O` was 7.77%. The value for `COc1ncccc1C(Cc1ccsc1)NC(=O)Cn1cccnc1=O` (stereo not drawn) was -5.47%; that for `O=C([C@H]1CCCO1)N1CCC2(CC1)CNCc1ccccc12` was -2.57%. `Cn1cc(CN2CCC(c3ccncc3)CC2)cn1`: the cytotoxicity at 10 µM was 0.26%. The value for `Cc1nc(C)c(C(C)NCc2c(C)nn(C)c2N(C)C)s1` (stereo not drawn) was -4.96%; that for `CCC(C)N(Cc1ccncc1)C(=O)CCSC` (stereo not drawn) was -0.146%. The value for `Cc1cc(N2CCC(n3cc(CN4CCSCC4)nn3)CC2)ccn1` was -12.5%; that for `COc1cc(C(=O)NCCCO)cc2occc12` was 5.47%; that for `Cc1nc(CN2CCCN(CC(=O)Nc3ccncc3)CC2)no1` was -7.03%. Regarding `CN(C)CCNC(=O)c1ccn(-c2ccc3ccccn23)n1`, the cytotoxicity at 10 µM is -0.0395%.

As for `CCN1CCCC(O)(CN(C)Cc2ccccc2F)C1` (stereo not drawn), the cytotoxicity at 10 µM is -6.43%.

For `CCN1CCOC(CNCc2cnc(N(CC)CC)s2)C1` (stereo not drawn), the cytotoxicity at 10 µM was determined as 0.598%. The value for `c1ccc(CN2CCOC3(CCN(c4ncccn4)CC3)C2)nc1` was -2.42%; that for `COc1cccc(C2(CNC(C)c3nnc(C)o3)CCCC2)c1` (stereo not drawn) was -1.64%; that for `Cc1n[nH]c(C)c1NC(=O)CN1CCn2c(nnc2C(C)C)C1` was -1.03%. Take `CCN(CC)C(=O)CCNC(=O)Cc1nc(-c2ccco2)oc1C`: the cytotoxicity at 10 µM was determined as 26.8%. The value for `Cc1cc(CNC(=O)N2CCN(c3nc(C)c(C)s3)CC2)no1` was -1.01%; that for `Cn1nccc1CCC(=O)NC1CCCN(c2ccccn2)C1` (stereo not drawn) was 4.18%. The value for `CNC(=O)NCC1CCC2(CCN(C(=O)c3ccccn3)CC2)CO1` (stereo not drawn) was -102%; that for `CC(c1ccc(Cl)cc1)N1CCN(CCNS(C)(=O)=O)CC1` (stereo not drawn) was -15.3%. The value for `Cn1ccc2cc(C(=O)NC3CCOC(C)(C)C3)ccc21` (stereo not drawn) was 1.67%; that for `O=C(O)CCCc1ccc2c(c1)CC(=O)N2` was 1.51%. In the case of `Fc1ccccc1Cc1noc(CN2CC[C@@H]3CCCC[C@H]3C2)n1`, the cytotoxicity at 10 µM was -6.1%. The value for `CCC(C)(C)C(=O)Nc1ccc2ccn(CC(=O)NC)c2c1` was 4.19%; that for `COc1ccc2c(ccn2CC(=O)Nc2n[nH]c(CC(C)C)n2)c1` was -6.19%.

For `CC(C)CNC(=O)CN1CCCC(c2ccc(C(=O)O)cc2)C1` (stereo not drawn), the cytotoxicity at 10 µM was -6.49%. The value for `Cc1nn(C)c(C)c1C1COCCN1c1ncncc1Br` (stereo not drawn) was -8.9%; that for `CCc1nc2n(n1)CC(NCc1cc3ccccc3o1)CC2` (stereo not drawn) was 3.77%; that for `COc1ccc(C(O)CNC(=O)NCc2nc(C)cs2)cc1` (stereo not drawn) was -3.54%. The value for `c1ccc(CNc2ncc(CN3CCCN4CCC[C@H]4C3)cn2)cc1` was -9.53%.

On to `CNc1cncc(C2CCCN2c2cc(C)ncn2)n1` (stereo not drawn), for which the cytotoxicity at 10 µM was -23.3%. The value for `CC(C)(C(=O)NCC1CC1)c1ccccc1F` was -5.47%; that for `Cc1ccc(-c2nc(CN3CCOC(Cn4cncn4)C3)cs2)o1` (stereo not drawn) was 4.5%; that for `Cc1[nH]ccc1C(=O)N1CCC2(CC1)c1nc[nH]c1CCN2CC(C)C` was 7.31%. The value for `CCn1c(C)nnc1CN(C)C1CCN(Cc2ccccn2)C1` (stereo not drawn) was 1.8%; that for `CN1CCN(c2cc(CNC(=O)c3ccc(=O)n(C)c3)ccn2)CC1` was -6.95%; that for `OCc1csc(N2CCCC(COc3cccc(F)c3)C2)n1` (stereo not drawn) was -0.176%. The value for `Cc1oc(-c2ccco2)nc1CC(=O)N1CCN(CC(C)O)CC1` (stereo not drawn) was -11.4%; that for `Cc1nc(C)c(C(=O)N2Cc3ccccc3OCC2CN(C)C)o1` (stereo not drawn) was 2.2%. On to `CC(C(=O)NCCOc1ccc2c(c1)CCC2)n1cncn1` (stereo not drawn), for which the cytotoxicity at 10 µM was -1.58%. Regarding `Cc1nc(COCc2cnc3n2CCN(C)C3C)cs1` (stereo not drawn), the cytotoxicity at 10 µM is 6.01%.

Turning to `Cc1cc(C(=O)NCC(O)c2c(Cl)cccc2Cl)nn1C` (stereo not drawn), the cytotoxicity at 10 µM is -9.38%. The value for `CN(C)CC(=O)N1CC2(CCN(Cc3ccccc3)C2)C1` was 5.62%; that for `Cc1ccc(CNCCS(=O)(=O)N2CCOCC2)cc1C` was 1.41%. The value for `Nc1ccnc(N2CCCC(CO)(Cc3cccc(Cl)c3)C2)n1` (stereo not drawn) was 0.528%; that for `Cc1noc(C)c1-c1ccc(C2CCCN2C(=O)c2cnn(C)c2)nc1` (stereo not drawn) was -16.7%. In the case of `CC(C)N1CCC(CC(=O)N(C)CC(=O)c2ccc(O)cc2)CC1`, the cytotoxicity at 10 µM stood at 5.21%. The value for `COCC[C@]1(O)CCN(Cc2nc(C)c(C)s2)C[C@H]1C` was 2.14%; that for `c1ccc(C2CCCCN2Cc2nc(-c3cnccn3)no2)nc1` (stereo not drawn) was -8.04%; that for `COC(=O)c1cnn(-c2cc(Oc3cccc(C)c3)ncn2)c1N` was 34.1%. As for `N#Cc1ccc(N2CCCC(CO)(CCOc3ccccc3)C2)nc1` (stereo not drawn), the cytotoxicity at 10 µM was 17.4%. The value for `O=C(Cn1ccnc1)N1CCC(n2cc(-c3cccc(Cl)c3)nn2)CC1` was -23.4%.

Turning to `O=C(NCCc1c[nH]c2ccccc12)C1CCC(Cn2cnnn2)CC1` (stereo not drawn), the cytotoxicity at 10 µM is -12.7%. Take `Cc1noc(C2CCCN(C(=O)c3cc(-c4ccccc4)on3)C2)n1` (stereo not drawn): the cytotoxicity at 10 µM is -7.14%. The value for `C=C(C)COc1cccc(CNC(COC)c2ccnn2C)c1` (stereo not drawn) was -3.57%. The value for `Nc1c(Cl)cnn1C1CCN(Cc2ccccc2)C1` (stereo not drawn) was 0.648%. As for `Cc1nnc(NC(=O)NC(C)Cn2cccn2)s1` (stereo not drawn), the cytotoxicity at 10 µM was found to be 6.62%. The value for `c1cc(COC[C@@]23CCC[C@@H]2CN(C2CCOCC2)C3)ccn1` was 8.44%; that for `Cc1ncccc1Oc1ncnc(N2CCC3(CCCO3)CC2)c1C` was -6.89%; that for `NCc1ccc(Oc2ccc(F)c(F)c2)cc1C(F)(F)F` was -0.587%. The value for `Cc1ccc(C(=O)N2CCN3C[C@H](Oc4cccnc4)C[C@H]3C2)cn1` was 4.66%; that for `CN1C(=O)C(c2cccnc2)CC12CCN(CCO)CC2` (stereo not drawn) was 3.55%; that for `O=S(=O)(Cc1cccc(F)c1)Nc1cc(Cl)ccn1` was -8.69%. The value for `CN1CC2(CCN(CCCOCc3ccccc3)CC2)OC1=O` was 3.12%. In the case of `CN(C)S(=O)(=O)c1ccc(-c2nc(C#N)c(NC3CCCCC3)o2)o1`, the cytotoxicity at 10 µM is -16%. The value for `CCc1cnc(C)nc1N(C)CCCc1cnn(C)c1` was -10%; that for `O=C(c1cc(C2CC2)on1)N1CCC(Oc2ncccc2Br)CC1` was 3.96%. The value for `CC(C)N1CCC(CC(=O)NCC2OCCc3ccccc32)CC1` (stereo not drawn) was -4.65%. For the compound `Cc1cc(O)cc(=O)n1CCCC(=O)Nc1n[nH]c2cc(Br)ccc12`, the cytotoxicity at 10 µM was -16.2%. The value for `COCCNC(=O)[C@H]1CN(c2nnc(C)s2)C[C@H]2OCC[C@@H]12` was -1.96%. The value for `COc1ccc(F)cc1CN1CCN(Cc2nccn2C)C(C)C1` (stereo not drawn) was 2.01%; that for `Cc1noc(C)c1CN1C[C@@H](NS(=O)(=O)N(C)C)[C@H](C(C)C)C1` was 3.61%. As to `Nc1ncncc1-c1noc([C@@H]2CCCN2CC2CC2)n1`, the cytotoxicity at 10 µM is -1.18%. The value for `CC(C)(C)OC(=O)N1CCN(c2cccnc2)CC1C(=O)O` (stereo not drawn) was -13.7%. The value for `CC(C)c1nn(C)c(N2CCOCC2)c1CN[C@H](C)CO` was -7.67%. In the case of `COc1cc(C)ccc1OCc1nc(C(=O)N2CCCNC(=O)C2)co1`, the cytotoxicity at 10 µM was -44.5%. The value for `COc1cccc(F)c1CN1CCC(c2nccc(C)n2)C1` (stereo not drawn) was 5.29%; that for `NC1CCC(NC(=O)c2ccc3nc(-c4ccc(F)cc4)cn3c2)CC1` (stereo not drawn) was -17.7%; that for `COCc1cc(N2CCOC(c3ccc(F)cc3)C2)ncn1` (stereo not drawn) was -0.987%.
